ChEMBL document CHEMBL1153856, “Synthesis and spectral characterization of a new class of N-(N-methylpiperazinoacetyl)-2,6-diarylpiperidin-4-ones: antimicrobial, analgesic and antipyretic studies” (2009)
Values after ≈ are worked out from the molar mass of the structure shown.

Experiments:
Format in all cases: functional
Mus musculus [1] = test: Analgesic activity in albino mouse assessed as inhibition of acetic acid-induced writhing response at 30 mg/kg, po administered 1 hr prior to acetic acid challenge relative to control
How it was run: (§1)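 Albino mice of both sexes, 20–25 g, n = 6 per group. Doses of 30, 60 or 90 mg/kg were given orally as suspensions in 1% sodium CMC. 1 h later, 1% acetic acid in normal saline (10 mL/kg) was injected ip. Complete extension of either hind limb counted as a writhe. Counting started 5 min after injection and ran 30 min. Results are % inhibition = [1 − T/C] × 100 versus vehicle controls, mean ± SEM.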

Rattus norvegicus [2] = test: Antipyretic activity against brewer's yeast-induced hyperthermia in Wistar rat assessed as change in rectal temperature at 60 mg/kg, po after 90 mins
How it was run: (§2)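 Wistar rats of both sexes, 200–250 g, received brewer's yeast in normal saline sc. Rectal temperature was taken with a digital thermometer (precision 0.1 °C). At 18 h, rats whose temperature had risen 0.3–0.5 °C were selected. Test compounds (30 or 60 mg/kg) or indomethacin (5 mg/kg) were given orally in 1% CMC; controls received vehicle only. Temperature was measured at 30, 60, 90, 120 and 150 min, mean ± SEM.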

Pseudomonas aeruginosa = test: Antimicrobial activity against Pseudomonas aeruginosa after 24 hrs by twofold serial dilution method
How it was run: (§3)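 Twofold serial broth dilution in nutrient broth at pH 7.4 ± 0.2. Compound stocks were 1 mg/mL in DMSO, diluted 1:5 into seeded broth, then six serial dilutions. Inocula came from 24 h nutrient-agar cultures, final 10⁵ cfu/mL. Incubation was 37 ± 1 °C for 24 h, with growth and solvent controls. MIC was read visually; ciprofloxacin was the standard.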

Candida albicans = test: Antimicrobial activity against Candida albicans after 72 to 96 hrs by twofold serial dilution method
How it was run: (§4)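 Twofold serial broth dilution in Sabouraud dextrose broth at pH 5.6. Spores came from 1–7-day Sabouraud agar slants, final inoculum 1.1–1.5 × 10² cfu/mL. Compound stocks were 1 mg/mL in DMSO, diluted 1:5 into seeded broth, then six serial dilutions. Incubation was 28 ± 1 °C for 72–96 h, with growth and solvent controls. MIC was read visually; amphotericin B was the standard.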

Mus musculus [3] = test: Analgesic activity in albino mouse assessed as inhibition of acetic acid-induced writhing response at 60 mg/kg, po administered 1 hr prior to acetic acid challenge relative to control; how it was run: as §1
Rattus norvegicus [4] = test: Antipyretic activity against brewer's yeast-induced hyperthermia in Wistar rat assessed as change in rectal temperature at 60 mg/kg, po after 60 mins; how it was run: as §2
Rattus norvegicus [5] = test: Antipyretic activity against brewer's yeast-induced hyperthermia in Wistar rat assessed as change in rectal temperature at 30 mg/kg, po after 150 mins; how it was run: as §2
Rattus norvegicus [6] = test: Antipyretic activity against brewer's yeast-induced hyperthermia in Wistar rat assessed as change in rectal temperature at 60 mg/kg, po after 30 mins; how it was run: as §2
Rattus norvegicus [7] = test: Antipyretic activity against brewer's yeast-induced hyperthermia in Wistar rat assessed as change in rectal temperature at 60 mg/kg, po after 150 mins; how it was run: as §2
[8] = system: Salmonella enterica subsp. enterica serovar Typhi str. CT18; test: Antimicrobial activity against Salmonella typhi after 24 hrs by twofold serial dilution method; how it was run: as §3
Mus musculus [9] = test: Analgesic activity in albino mouse assessed as inhibition of acetic acid-induced writhing response at 90 mg/kg, po administered 1 hr prior to acetic acid challenge relative to control; how it was run: as §1
Rhizopus = test: Antimicrobial activity against Rhizopus sp. after 72 to 96 hrs by twofold serial dilution method; how it was run: as §4
Rattus norvegicus [10] = test: Antipyretic activity against brewer's yeast-induced hyperthermia in Wistar rat assessed as change in rectal temperature at 60 mg/kg, po after 120 mins; how it was run: as §2
Rattus norvegicus [11] = test: Antipyretic activity against brewer's yeast-induced hyperthermia in Wistar rat assessed as change in rectal temperature at 30 mg/kg, po after 120 mins; how it was run: as §2
Rattus norvegicus [12] = test: Antipyretic activity against brewer's yeast-induced hyperthermia in Wistar rat assessed as change in rectal temperature at 30 mg/kg, po after 90 mins; how it was run: as §2
Rattus norvegicus [13] = test: Antipyretic activity against brewer's yeast-induced hyperthermia in Wistar rat assessed as change in rectal temperature at 30 mg/kg, po after 60 mins; how it was run: as §2
Rattus norvegicus [14] = test: Antipyretic activity against brewer's yeast-induced hyperthermia in Wistar rat assessed as change in rectal temperature at 30 mg/kg, po after 30 mins; how it was run: as §2
Aspergillus flavus = test: Antimicrobial activity against Aspergillus flavus after 72 to 96 hrs by twofold serial dilution method; how it was run: as §4
Aspergillus niger = test: Antimicrobial activity against Aspergillus niger after 72 to 96 hrs by twofold serial dilution method; how it was run: as §4
Klebsiella pneumoniae = test: Antimicrobial activity against Klebsiella pneumoniae after 24 hrs by twofold serial dilution method; how it was run: as §3
Escherichia coli = test: Antimicrobial activity against Escherichia coli after 24 hrs by twofold serial dilution method; how it was run: as §3
Staphylococcus aureus = test: Antimicrobial activity against Staphylococcus aureus after 24 hrs by twofold serial dilution method; how it was run: as §3

For COc1ccc(C2C(C)C(=O)C(C)C(c3ccc(OC)cc3)N2C(=O)CN2CCN(C)CC2)cc1 (stereo not given), the inhibition in vivo at 30 mg/kg (Mus musculus [1]) was 46.2%, the Activity (Rattus norvegicus [2]) was 37.9 °C and the MIC (Pseudomonas aeruginosa) was 50 µg/mL (≈ 104 µM). For the same molecule, the MIC (Candida albicans) was 6.25 µg/mL (≈ 13 µM), the inhibition in vivo at 60 mg/kg (Mus musculus [3]) was 59.1% and the Activity (Rattus norvegicus [4]) was 38.95 °C. For the same molecule, the Activity (Rattus norvegicus [5]) was 37.7 °C, the Activity (Rattus norvegicus [6]) was 38.01 °C and the Activity (Rattus norvegicus [7]) was 37.6 °C. For the same molecule, the MIC [8] was 100 µg/mL (≈ 208 µM), the inhibition in vivo at 90 mg/kg (Mus musculus [9]) was 38.7% and the MIC (Rhizopus) was 25 µg/mL (≈ 52.1 µM). For the same molecule, the Activity (Rattus norvegicus [10]) was 37.85 °C, the Activity (Rattus norvegicus [11]) was 37.8 °C and the Activity (Rattus norvegicus [12]) was 37.95 °C. It also gave an Activity (Rattus norvegicus [13]) of 38.01 °C, an Activity (Rattus norvegicus [14]) of 38.1 °C and an MIC (Aspergillus flavus) of 12.5 µg/mL (≈ 26.1 µM). The MIC (Aspergillus niger) was 25 µg/mL (≈ 52.1 µM), the MIC (Klebsiella pneumoniae) was 25 µg/mL (≈ 52.1 µM) and the MIC (Escherichia coli) was 25 µg/mL (≈ 52.1 µM). For the same molecule, the MIC (Staphylococcus aureus) was 12.5 µg/mL (≈ 26.1 µM).
With CCC1C(=O)CC(c2ccccc2)N(C(=O)CN2CCN(C)CC2)C1c1ccccc1 (stereo not given) the inhibition in vivo at 30 mg/kg (Mus musculus [1]) was 8%, the Activity (Rattus norvegicus [2]) was 38.1 °C and the MIC (Pseudomonas aeruginosa) was 200 µg/mL (≈ 477 µM). For the same molecule, the MIC (Candida albicans) was 100 µg/mL (≈ 238 µM), the inhibition in vivo at 60 mg/kg (Mus musculus [3]) was 4.5% and the Activity (Rattus norvegicus [4]) was 38.2 °C. The Activity (Rattus norvegicus [5]) was 38.98 °C, the Activity (Rattus norvegicus [6]) was 38.25 °C and the Activity (Rattus norvegicus [7]) was 38.9 °C. It also gave an MIC [8] of 100 µg/mL (≈ 238 µM), an inhibition in vivo at 90 mg/kg (Mus musculus [9]) of 1.2% and an MIC (Rhizopus) greater than 200 µg/mL. For the same molecule, the Activity (Rattus norvegicus [10]) was 38.95 °C, the Activity (Rattus norvegicus [11]) was 38.01 °C and the Activity (Rattus norvegicus [12]) was 38.15 °C. It also gave an Activity (Rattus norvegicus [13]) of 38.22 °C, an Activity (Rattus norvegicus [14]) of 38.27 °C and an MIC (Aspergillus flavus) greater than 200 µg/mL. It also gave an MIC (Aspergillus niger) of 200 µg/mL (≈ 477 µM), an MIC (Klebsiella pneumoniae) of 50 µg/mL (≈ 119 µM) and an MIC (Escherichia coli) greater than 200 µg/mL. It also gave an MIC (Staphylococcus aureus) of 100 µg/mL (≈ 238 µM).
In the case of COc1ccc(C2CC(=O)C(C)C(c3ccc(OC)cc3)N2C(=O)CN2CCN(C)CC2)cc1 (stereo not given), the inhibition in vivo at 30 mg/kg (Mus musculus [1]) is reported as 48.2%, the Activity (Rattus norvegicus [2]) is reported as 37.5 °C and the MIC (Pseudomonas aeruginosa) is reported as 50 µg/mL (≈ 107 µM). The MIC (Candida albicans) was 25 µg/mL (≈ 53.7 µM), the inhibition in vivo at 60 mg/kg (Mus musculus [3]) was 70.3% and the Activity (Rattus norvegicus [4]) was 37.7 °C. For the same molecule, the Activity (Rattus norvegicus [5]) was 37.2 °C, the Activity (Rattus norvegicus [6]) was 37.85 °C and the Activity (Rattus norvegicus [7]) was 37.01 °C. The MIC [8] was 200 µg/mL (≈ 430 µM), the inhibition in vivo at 90 mg/kg (Mus musculus [9]) was 48% and the MIC (Rhizopus) was 50 µg/mL (≈ 107 µM). It also gave an Activity (Rattus norvegicus [10]) of 37.3 °C, an Activity (Rattus norvegicus [11]) of 37.5 °C and an Activity (Rattus norvegicus [12]) of 37.6 °C. For the same molecule, the Activity (Rattus norvegicus [13]) was 37.8 °C, the Activity (Rattus norvegicus [14]) was 37.9 °C and the MIC (Aspergillus flavus) was 50 µg/mL (≈ 107 µM). The MIC (Aspergillus niger) was 100 µg/mL (≈ 215 µM), the MIC (Klebsiella pneumoniae) was 100 µg/mL (≈ 215 µM) and the MIC (Escherichia coli) was 50 µg/mL (≈ 107 µM). The MIC (Staphylococcus aureus) was 100 µg/mL (≈ 215 µM).
CC(=O)Oc1ccccc1C(=O)O [ASPIRIN] was tested, and the inhibition in vivo at 30 mg/kg (Mus musculus [1]) was 44.8%, the inhibition in vivo at 60 mg/kg (Mus musculus [3]) was 57.9% and the inhibition in vivo at 90 mg/kg (Mus musculus [9]) was 38.6%.
In the case of CC(C)C1C(=O)CC(c2ccccc2)N(C(=O)CN2CCN(C)CC2)C1c1ccccc1 (stereo not given), the inhibition in vivo at 30 mg/kg (Mus musculus [1]) is reported as 5.6%, the Activity (Rattus norvegicus [2]) is reported as 38.95 °C and the MIC (Pseudomonas aeruginosa) is reported as 100 µg/mL (≈ 231 µM). The MIC (Candida albicans) was 200 µg/mL (≈ 461 µM), the inhibition in vivo at 60 mg/kg (Mus musculus [3]) was 18.1% and the Activity (Rattus norvegicus [4]) was 38.01 °C. It also gave an Activity (Rattus norvegicus [5]) of 38.9 °C, an Activity (Rattus norvegicus [6]) of 38.05 °C and an Activity (Rattus norvegicus [7]) of 38.75 °C. The MIC [8] was 50 µg/mL (≈ 115 µM), the inhibition in vivo at 90 mg/kg (Mus musculus [9]) was 2.2% and the MIC (Rhizopus) was 50 µg/mL (≈ 115 µM). For the same molecule, the Activity (Rattus norvegicus [10]) was 38.9 °C, the Activity (Rattus norvegicus [11]) was 38.96 °C and the Activity (Rattus norvegicus [12]) was 38.01 °C. For the same molecule, the Activity (Rattus norvegicus [13]) was 38.1 °C, the Activity (Rattus norvegicus [14]) was 38.15 °C and the MIC (Aspergillus flavus) was 100 µg/mL (≈ 231 µM). For the same molecule, the MIC (Aspergillus niger) was 100 µg/mL (≈ 231 µM), the MIC (Klebsiella pneumoniae) was 200 µg/mL (≈ 461 µM) and the MIC (Escherichia coli) was 100 µg/mL (≈ 231 µM). The MIC (Staphylococcus aureus) was 200 µg/mL (≈ 461 µM).
C[C@@H]1[C@H](O)[C@@H](C)/C=C/C=C/C=C/C=C/C=C/C=C/C=C/[C@H](O[C@@H]2O[C@H](C)[C@@H](O)[C@H](N)[C@@H]2O)C[C@@H]2O[C@](O)(C[C@@H](O)C[C@@H](O)[C@H](O)CC[C@@H](O)C[C@@H](O)CC(=O)O[C@H]1C)C[C@H](O)[C@H]2C(=O)O [AMPHOTERICIN B] gave an MIC (Candida albicans) of 25 µg/mL (≈ 27.1 µM), an MIC (Rhizopus) of 25 µg/mL (≈ 27.1 µM) and an MIC (Aspergillus flavus) of 50 µg/mL (≈ 54.1 µM). For the same molecule, the MIC (Aspergillus niger) was 50 µg/mL (≈ 54.1 µM).
